Bioassay records: PubChem BioAssay, several laboratories
pCIP destab – p/CIP protein destabilization; F442A p/CIP-EGFP cells, EGFP fluorescence, 16 h; 290,000 tested, 0.01% active; decrease of EGFP signal, % at 10 µM; AID 1984; Q05BA5;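 active = EGFP signal decrease of at least 30% at 10 µM or well 3 SD below plate mean, unless failing retest; inactive = the rest, including hits failing retest or dose response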
Target sequence (Q05BA5 1-1403): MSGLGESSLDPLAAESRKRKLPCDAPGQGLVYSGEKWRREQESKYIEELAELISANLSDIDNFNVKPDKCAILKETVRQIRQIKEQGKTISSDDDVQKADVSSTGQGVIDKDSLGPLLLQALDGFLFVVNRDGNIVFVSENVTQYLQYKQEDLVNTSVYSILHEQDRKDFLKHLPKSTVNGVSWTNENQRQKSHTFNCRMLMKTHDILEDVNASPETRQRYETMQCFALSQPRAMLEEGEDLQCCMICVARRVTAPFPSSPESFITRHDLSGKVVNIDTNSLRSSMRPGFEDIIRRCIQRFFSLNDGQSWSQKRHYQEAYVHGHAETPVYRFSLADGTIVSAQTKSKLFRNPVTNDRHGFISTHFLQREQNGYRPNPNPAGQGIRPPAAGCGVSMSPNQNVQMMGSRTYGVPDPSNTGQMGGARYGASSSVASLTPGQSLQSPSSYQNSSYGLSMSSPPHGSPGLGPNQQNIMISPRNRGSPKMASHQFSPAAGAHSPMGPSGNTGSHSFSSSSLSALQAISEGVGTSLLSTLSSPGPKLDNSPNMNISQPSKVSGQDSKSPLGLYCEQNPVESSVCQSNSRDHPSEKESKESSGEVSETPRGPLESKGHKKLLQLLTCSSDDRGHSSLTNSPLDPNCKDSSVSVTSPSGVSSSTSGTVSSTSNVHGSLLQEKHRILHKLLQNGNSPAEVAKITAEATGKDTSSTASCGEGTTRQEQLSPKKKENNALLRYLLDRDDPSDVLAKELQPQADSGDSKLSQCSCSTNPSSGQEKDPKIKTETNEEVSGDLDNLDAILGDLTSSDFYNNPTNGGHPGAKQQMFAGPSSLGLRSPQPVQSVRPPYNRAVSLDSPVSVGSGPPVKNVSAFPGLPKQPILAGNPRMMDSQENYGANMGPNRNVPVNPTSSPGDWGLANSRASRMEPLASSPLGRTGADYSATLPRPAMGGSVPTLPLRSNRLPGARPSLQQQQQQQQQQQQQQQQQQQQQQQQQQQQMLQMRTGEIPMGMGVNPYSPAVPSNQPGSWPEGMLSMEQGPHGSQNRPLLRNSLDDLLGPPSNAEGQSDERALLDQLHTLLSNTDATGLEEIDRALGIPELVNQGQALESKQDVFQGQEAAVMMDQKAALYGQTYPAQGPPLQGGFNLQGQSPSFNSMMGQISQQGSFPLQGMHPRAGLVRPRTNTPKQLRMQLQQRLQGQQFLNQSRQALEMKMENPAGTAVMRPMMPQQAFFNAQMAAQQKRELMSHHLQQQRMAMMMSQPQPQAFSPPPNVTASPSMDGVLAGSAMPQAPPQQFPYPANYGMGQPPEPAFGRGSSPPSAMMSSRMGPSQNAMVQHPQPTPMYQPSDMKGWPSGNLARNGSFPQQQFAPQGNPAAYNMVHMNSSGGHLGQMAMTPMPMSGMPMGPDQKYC
Runt-SMMHC FRET – blocks binding of human RUNX1 Runt domain to CBFb-SMMHC. Cerulean-Runt/Venus-CBFb-SMMHC FRET ratio 530/480, 1 h. inhibition, % at 20 µM. 220,000 tested, 0.74% active. AID 1434. Q01196+Q13951;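 active = mean inhibition across duplicate retests at 20 µM reaching about 50%, limit read from the data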;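 also: 0% = DMSO wells and 100% = wells with excess untagged CBFb-SMMHC; inhibitors lower the FRET ratio by blocking Runt binding to CBFb-SMMHC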
Hck Nef HTS – inhibitors of human Hck kinase activated by Nef; Recombinant Hck-YEEI plus Nef, Z-Lyte FRET kinase assay; inhibition, % at 20 µM; AID 463187; 220,000 tested, 0.68% active; P08631;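 active = Hck-Nef kinase inhibition above about 50%, limit read from the data; inactive = inhibition below that limit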;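 also: 0% = DMSO with Hck plus Nef and 100% = Hck alone without Nef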
RanGTP-Imp inh – disruptors of Ran-importin-beta complex formation – biochemical, FRET, CFP-Ran, YFP-importin-beta, homogeneous, primary screen. 300,000 tested, 1.1% active. inhibition, % (test concentration not listed). AID 2216. cell-free CFP-Ran/YFP-importin-beta FRET ratio;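 active = more than half of the replicate wells show a fall in the fluorescence ratio signal beyond about 16%, limit read from the data, passing the limit was not always enough; inconclusive = exactly half of the replicate wells pass the set limit; inactive = fewer than half of replicates pass the limit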;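 also: 0% = DMSO wells and 100% = Ran loaded with GDP instead of GTP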
DSG3 Ab inh – human desmoglein-3 autoantibody binding inhibition; P32926; DSG3-coupled beads, scFv-anti-DSG3-GFP binding, flow cytometry; active compounds read low; binding (percent of control), % at 10 µM; 310,000 tested, 0.48% active; AID 588358;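 active = binding more than 3 SD below its plate's average and above zero; inconclusive = below that plate limit but binding exactly zero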;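 also: hits lower antibody fragment binding to DSG3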
Runt-CBFb FRET – inhibitors of human RUNX1 Runt domain binding to CBFb. Cerulean-Runt/Venus-CBFb FRET ratio 530/480, 1 h. 220,000 tested, 0.46% active. Q01196+Q13951. inhibition, % at 20 µM;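 active = inhibition over about 50% at 20 µM in the single-dose screen, limit read from the data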;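 also: 0% = DMSO wells and 100% = excess unlabeled CBFb competitor control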
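Measured by: fluorescence energy transfer, 422 nm excitation, 530/480 nm emission; test system: Cerulean-tagged RUNX1 Runt domain (FRET donor) fusion protein; buffer or medium: Tris pH 7.5 buffer with BSA; compound: one dose, 20 µM compound, 1% DMSO; times: two 1 h room-temperature incubations shielded from light; benchmarks: unlabeled CBFb 5 µM, positive control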
Hck-Nef confirm – Hck-Nef kinase inhibition, confirmation. shares compounds with Hck Nef HTS. Recombinant Hck-YEEI:Nef, Z-Lyte FRET kinase assay. calls only at 10 µM. 1,300 tested, 28% active. AID 463188;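 active = average inhibition of at least 50%, with Z-scores no higher than 3 in both the phospho-tyrosine peptide and fluorescence counterscreens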
* marks the source's active call; other numbers are inactive results; i = inactive; ? = inconclusive; nt = not tested or not shown; + = active, no number. Most compounds without a hit are left out; they make up all but 2.1% or so of the library.

SMILES	pCIP destab	Runt-SMMHC FRET	Hck Nef HTS	RanGTP-Imp inh	DSG3 Ab inh	Runt-CBFb FRET	Hck-Nef confirm
COc1cc(NC(=O)c2cccs2)c(C(=O)OCC(=O)NC(=O)NCc2ccccc2)cc1OC	-14	-1	68*	-1	103	4	i
Cc1ccc(S(=O)(=O)N(C(=O)c2ccco2)c2cc3sc(=O)oc3c3ccccc23)cc1	-1	37	1	2	93	11	nt
CCN(CC)c1ccc(/C=N/n2nnnc2N)c(O)c1	-4	19	57*	7	110	9	i
O=C(O)CCCC(=O)Nc1ccc(N=Nc2ccccc2)cc1	-2	-3	28	?	92	1	nt
CCCn1nc(NS(C)(=O)=O)c2cc3cccc(C)c3nc21	8	-26	3	1	105	-8	nt
Cc1c(Br)c(=O)oc2c(C)c(O)ccc12	-7	73*	39	33*	nt	48	nt
COc1ccc(N2C3=C(C(=O)CC(C)(C)C3)C(c3ccccc3OC)C3=C2CC(C)(C)CC3=O)cc1	15	81*	74*	149*	111	15	i
Cn1cccc1/C=N\NC(=O)C1COc2ccccc2O1 (configuration not stated)	-2	nt	nt	-1	98	nt	nt
CSc1nc(SCCO)c2sc3nc(-c4ccco4)c4c(c3c2n1)CC(C)(C)OC4	-13	-46	78*	4	nt	-12	i
COC(=O)C1=CN(Cc2ccc(OC)cc2)C=C(C(=O)OC)C1c1ccsc1	-7	134*	7	?	99	68*	nt
COC(=O)c1sc2ncccc2c1OCc1c(Cl)cccc1Cl	-12	-1	55*	?	103	0	i
O=C1CSC(=S)N1/N=C/c1ccc(O)c(O)c1O	-19	43	79*	10	83	39	+
CCC(C)n1c(=N)c(C#N)cc2c(=O)n3cccc(C)c3nc21 (configuration not stated)	-14	91*	40	0	94	104*	nt
CC(C)CC(=O)Nc1ccc2c(c1)nc(CCN1CCOCC1)n2C	5	nt	nt	2	91	nt	nt
COc1ccc(OC)c(/C=N/NC(=O)CC(=O)NCc2ccccc2)c1	-7	0	56*	0	105	-2	i
O=C(c1ccncc1)N1CCN(S(=O)(=O)c2ccc(F)cc2)CC1	-20	nt	nt	-1	nt	nt	nt
COc1ccc2[nH]c3c(c2c1)CCN1C(=O)C(CC(=O)NC/C=C(\C)CCC=C(C)C)C[C@H](C(=O)N(C(C)C)C(C)C)[C@@]31C (some centres not stated)	nt	nt	nt	nt	109	nt	nt
CCC1=[N+](CC(=O)c2ccc(Br)cc2)CCn2c(C)ccc21	-17	7	4	7	102	-4	nt
c1ccc(CNc2ncnc3nc[nH]c23)cc1	-4	-2	1	-5	nt	0	nt
COc1ccc(S(=O)(=O)Nc2cccc3c2O[C@H](CN(C)C(=O)Nc2ccc(C(F)(F)F)cc2)[C@@H](C)CN([C@H](C)CO)C3=O)cc1	nt	nt	nt	nt	106	nt	nt
CC1=NN(c2cccc(C(=O)O)c2)C(=O)/C1=C\C=C/c1ccccc1	-26	12	59*	-1	nt	18	i
COc1cc(Nc2c3ccccc3nc3ccccc23)cc(OC)c1OC	-16	nt	nt	?	120	nt	nt
N=c1oc2ccccc2cc1-c1nc(-c2ccccc2)cs1	1	-160	-1	44*	105	-60	nt
Cn1nccc1C(=O)Nc1sc2c(c1C(N)=O)CCCC2	3	-1	68*	-1	105	2	i
COc1ccccc1CN(C)C(=O)CN1C(=O)c2ccccc2C1=O	-1	nt	nt	7	102	nt	nt
SMILES	pCIP destab	Runt-SMMHC FRET	Hck Nef HTS	RanGTP-Imp inh	DSG3 Ab inh	Runt-CBFb FRET	Hck-Nef confirm
Nc1c(-c2ccccn2)cnn1-c1nc(-c2ccc(F)cc2)cs1	-2	-2	13	-1	107	-2	nt
Cc1cc(/C=N/Nc2ccc([N+](=O)[O-])cn2)c(C)n1-c1ccc(C(=O)O)cc1	-16	-46	79*	5	104	-14	i
Cc1ccc(-n2c(N)c(C(=O)Nc3c(C)n(C)n(-c4ccccc4)c3=O)c3nc4ccccc4nc32)cc1	-15	-19	5	-11	136	1	nt
Cc1cc(C(=O)O)cc(S(=O)(=O)Nc2ccccc2C(=O)NC2CC2)c1C	nt	nt	nt	nt	105	nt	nt
O=C(COC(=O)c1ccccc1NCCO)Nc1cccc(S(=O)(=O)NC2=NCCCCC2)c1	nt	nt	nt	2	101	nt	nt
COc1ccc(NC(=O)N2CCN(C(=O)Nc3ccc(OC)cc3)CC2)cc1	1	0	7	-4	107	1	nt
CC(=O)c1c(NCCc2ccccc2)nc(=S)n(-c2ccccc2)c1C	-12	2	2	4	110	3	nt
CCOc1cc(/C=C2\N=C(SCC)SC2=O)cc([N+](=O)[O-])c1OC(C)=O	-3	-6	95*	6	98	6	+
O=C1NC(c2ccc(F)cc2)Oc2ccccc21 (configuration not stated)	0	nt	nt	-4	109	nt	nt
CCOc1ccccc1OCCOc1ccccc1CC	-7	0	0	4	117	-2	nt
CCCc1cc(-c2[nH]ncc2-c2ccc(C(=O)OCC)o2)c(O)cc1O	-16	-2	32	5	97	3	nt
O=C(NCC1CCCO1)c1cccc(S(=O)(=O)N2CCCCC2)c1 (configuration not stated)	nt	nt	nt	nt	101	nt	nt
COC(=O)[C@]1(C)N[C@H](CN(C)S(=O)(=O)c2ccccc2)[C@@H]2C(=O)N(Cc3ccccc3)C(=O)[C@@H]21	nt	nt	nt	nt	106	nt	nt
O=C(CCc1ccccc1)c1c(O)cc(O)cc1O	0	3	69*	-1	97	2	i
Fc1cccc(-n2c(-c3cccs3)nc3nc4ccccc4nc32)c1	-7	-134	59*	-9	nt	-114	i
CNc1nc(-c2cccs2)cc(C(F)(F)F)c1C#N	-73	88*	104*	109*	nt	11	i
O=C1COc2ccc(-c3csc(NCCc4ccccc4)n3)cc2N1	-6	6	128*	-2	106	8	+
COc1cc(/C=C(\C#N)C(=O)NC2CCCCC2)ccc1OCc1ccc(C(=O)O)cc1	7	2	52*	21*	98	1	i
CCCCC(OC(=O)CN1C(=O)COc2ccccc21)C(=O)NC1CCCCC1 (configuration not stated)	-5	nt	nt	2	94	nt	nt
COc1cc2ncnc(NCc3cccs3)c2cc1OC	-3	-1	57*	4	96	-1	i
